This is a sample that favours compounds with a hit; in the whole collection about 3.7% have one here.
KCNQ1 inh: blocks the human KCNQ1 potassium channel; P51787; CHO-K1 KCNQ1, FluxOR thallium flux fluorescence; hits give high values; B-score at 10 µM; 1.3% of 310,000 active; AID 2642;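 active = compounds whose thallium flux B-score, printed positive for inhibition, exceeds three library SD while starting fluorescence stays within three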;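 note: channel opened by potassium depolarization with thallium stimulus after 20 min compound exposure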
Target sequence (P51787 whole entry, looked up): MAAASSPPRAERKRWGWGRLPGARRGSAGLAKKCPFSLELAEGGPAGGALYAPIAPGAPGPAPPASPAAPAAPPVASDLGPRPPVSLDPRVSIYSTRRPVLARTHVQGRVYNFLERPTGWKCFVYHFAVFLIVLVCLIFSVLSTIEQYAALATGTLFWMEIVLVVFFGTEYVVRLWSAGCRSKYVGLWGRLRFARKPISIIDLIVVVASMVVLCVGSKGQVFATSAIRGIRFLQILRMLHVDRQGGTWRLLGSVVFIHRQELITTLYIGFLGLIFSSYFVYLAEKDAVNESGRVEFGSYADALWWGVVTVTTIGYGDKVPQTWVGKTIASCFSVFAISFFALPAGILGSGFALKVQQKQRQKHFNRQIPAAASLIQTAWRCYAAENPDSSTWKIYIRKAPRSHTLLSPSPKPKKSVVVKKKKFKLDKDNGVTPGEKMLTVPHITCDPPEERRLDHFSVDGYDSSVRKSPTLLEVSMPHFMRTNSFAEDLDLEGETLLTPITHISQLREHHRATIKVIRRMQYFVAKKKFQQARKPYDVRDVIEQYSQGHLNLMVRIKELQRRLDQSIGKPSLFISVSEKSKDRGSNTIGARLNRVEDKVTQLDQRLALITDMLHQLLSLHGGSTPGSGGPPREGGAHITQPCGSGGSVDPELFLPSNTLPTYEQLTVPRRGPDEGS
KCNK3 inh: human KCNK3 channel inhibition, primary screen. 0.84% of 340,000 active. CHO-KCNK3 thallium flux, FluxOR fluorescence; hits give low values. B-score at 10 µM;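 active = B-score under library mean minus 4 SD, starting fluorescence ratio at most library mean plus 5 SD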;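 note: more negative B-score means stronger inhibition of thallium flux through KCNK3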
hERG protect: shields human hERG channel from block by proarrhythmic agents. CHO-hERG, FluxOR thallium flux, dofetilide IC70 present. Q12809. activation (rescue from dofetilide block), less the hit threshold, % at 10 µM. 0.51% of 310,000 active;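 active = activation above the mean of controls blocked by dofetilide plus 5 SD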;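 note: thallium influx through hERG after potassium depolarization seen as dye fluorescence rise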
KCNQ1 act: potentiators or activators of human KCNQ1 potassium channel; B-score at 10 µM; AID 2648; CHO-K1 KCNQ1, thallium flux FluxOR fluorescence; hits give high values; 0.35% of 310,000 active; P51787;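 active = fluorescence ratio B-score, a plate-corrected score, at least three library SD, with initial intensity B-score within 5 SD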
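Assay system: CHO-K1 cells stably expressing KCNQ1; Medium: assay buffer with matched DMSO; Also added: K+/Tl+ depolarizing stimulus; Dosing: single dose; Timing: dye 90 min, compound 20 min, room temperature; Measured by: kinetic FluxOR thallium fluorescence, 10-s 1-Hz baseline, 110-s post-stimulus read; Read-out: peak-minus-minimum fluorescence over initial fluorescence, negative-control normalized, B-scored.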
KCNK9 block: inhibitors of human KCNK9 two-pore domain potassium channel; HEK293 KCNK9, FluxOR thallium flux fluorescence; hits give low values; B-score at 10 µM; 1.2% of 310,000 active; AID 488922; Q9NPC2;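 active = ratio B-score over 3 SD below the library mean, with starting fluorescence within 5 SD of its mean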;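 note: negative B-score means less thallium flux so channel inhibition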
Kir21 inh: blocks the mouse Kir2.1 inward-rectifier potassium channel. HEK293-Kir2.1, FluxOR thallium flux fluorescence; hits give low values. B-score at 10 µM. 0.85% of 310,000 active. AID 1672;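 active = fluorescence ratio B-score at or below minus 3 SD of library scores, with starting-brightness B-score within 2 SD, cut at about -4.2 in these data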;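 note: channel flux triggered by added potassium and thallium sulfate stimulus; B-score of peak minus minimum fluorescence over baseline after thallium stimulus; more negative B-score means stronger Kir2.1 block with less thallium influx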
KCNK9 block conf: confirmation of human KCNK9 potassium channel inhibitors | inhibition, % at 10 µM | HEK293 KCNK9 cells, FluxOR thallium flux fluorescence | 43% of 4,900 active | shares compounds with KCNK9 block;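 active = thallium signal inhibited by more than 5 SD of the compound-free buffer control wells, on both duplicate plates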;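 note: 0% = assay buffer control wells without compound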
Kir21 sel: mouse Kir2.1 off-target activity of KCNK9 modulators; shares compounds with KCNK9 block; Kir2.1 cells, FluxOR thallium flux fluorescence; inhibition, % at 10 µM; 4% of 4,900 active; AID 492993;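 active = thallium signal drop more than 5 SD beyond the mean of the no-compound control wells, seen in both duplicate plates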;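 note: signal is fluorescence rise after thallium addition divided by baseline fluorescence; plate controls were assay buffer only for no effect and full block by chlorpromazine control for full effect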
KCNK9 uninduced: second check of KCNK9 modulator effects in non-induced HEK293 cells | FluxOR thallium flux | inhibition, % at 10 µM | AID 492997 | 40% of 4,900 active | shares compounds with KCNK9 block;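 active = thallium signal drop beyond 5 SD of the untreated control mean, on both duplicate plates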;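 note: plate controls were buffer only IC0 wells for no effect and SID17386958 at its maximal inhibitory level for full effect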
The depositor's hits bear a star; i = inactive; · = not tested or not shown.

SMILES	KCNQ1 inh	KCNK3 inh	hERG protect	KCNQ1 act	KCNK9 block	Kir21 inh	KCNK9 block conf	Kir21 sel	KCNK9 uninduced
Cn1cc(/C=N/n2cnc3scc(-c4ccc(Cl)cc4)c3c2=O)c2ccccc21	i	i	-4.7	i	i	-0.13	i	i	i
CCCCc1nc2cc(C(=O)N3CCCC(OCCC)C3)ccc2o1 (stereo not drawn)	i	i	-4.7	i	i	-0.97	·	·	·
Cc1ccc(O)c(CNc2cccc3cccnc23)c1	i	i	-17.4	i	-9.71*	0.35	60.5%*	i	36.0%*
CCSc1cnn(-c2ccccc2)c(=O)c1SCC	i	i	-7.8	i	i	-0.61	·	·	·
O=C(c1ccc(Cl)s1)N1CCCC(N2CCN(c3ccc(F)cc3)CC2)C1 (stereo not drawn)	i	i	-10.3	i	i	-0.06	·	·	·
Nc1nc2c(s1)CCc1ccccc1-2	i	i	-1.9	i	i	-0.49	·	·	·
Cc1ccc(NC(=S)N2CCC(NC(=O)c3ccc(F)cc3)CC2)cc1C	i	i	-5.4	i	i	0	·	·	·
COc1ccccc1OCCOCCOc1ccc(C)cc1Br	i	i	-4.9	i	i	-1.28	i	i	i
Cc1cccc(N2CCN(C(=O)COc3ccc4ccc(=O)oc4c3)CC2)c1C	i	i	-9.1	i	i	-0.51	·	·	·
Cc1ccnc(N2CCN(C(=O)CSc3nc4ccccc4nc3N3CCC(C)CC3)CC2)c1	i	i	-14.2	i	i	0.2	i	i	i
CC(C)CCn1nc(C(=O)Nc2nc3c(s2)CCCC3)c2ccccc2c1=O	i	i	-9.2	i	-17.2*	-1.7	75.5%*	i	i
COc1ccccc1C1CCN(Cc2ccc(Cl)c(Cl)c2)CC1	i	i	-11.4	i	i	-0.37	i	i	i
Cc1noc(C)c1S(=O)(=O)Nc1ccc(O)c2c(=O)cc(-c3ccccc3Cl)oc12	i	i	-3.1	i	i	1.95	i	i	i
Cc1nc(C(=O)N2CCCC(Nc3ccc(C)c(C)c3)C2)cs1 (stereo not drawn)	i	i	-8.7	i	i	0.13	·	·	·
COc1ccccc1C1CCN(Cc2cccc3ccccc23)CC1	i	i	-13.6	i	i	0.84	i	i	27.0%*
Nc1nc(Cl)c(N)c(NCC2(CO)CC(CCc3ccccc3)C2)n1 (stereo not drawn)	·	i	·	·	·	·	·	·	·
CC(C)Cn1c(-c2ccccc2)nc2ccccc2c1=O	i	i	-9.7	i	i	-3.54	·	·	·
CCOC(=O)C1(CCCc2ccccc2)CCN(Cc2nccn2CC)CC1	i	i	-16.5	i	i	-2.94	i	i	i
CSc1nnc(SCC(=O)Nc2ccc3[nH]c(=O)[nH]c3c2)s1	·	i	·	·	·	·	·	·	·
COc1ccc(F)cc1C(=O)C1CCCN(Cc2cn(C)c3ccccc23)C1 (stereo not drawn)	i	i	-10.1	i	i	-2.65	i	i	i
COc1ccc(S(=O)(=O)N(C)C)cc1NC(C)C(=O)Nc1cccc(C#N)c1 (stereo not drawn)	i	i	-10.8	i	i	0.43	·	·	·
Fc1ccccc1N1CCN(Cc2nc(-c3ccccc3)no2)CC1	i	i	-12.7	i	i	1.66	i	i	i
CCn1cc(/C=N\NC(=O)c2ccc3c(c2)c(C)c(C)n3Cc2ccccc2)c(C)n1	i	i	-3.1	i	-18.5*	-1.29	68.0%*	i	27.0%*
Cc1ccc(C)c2[nH]c(=O)c(CN(Cc3ccco3)C(=O)Nc3ccccc3)cc12	i	i	-15.5	i	-13.3*	1.77	62.5%*	i	i
Cc1ccc(C2NC(c3ccc(C)cc3)C(C)C(=NO)C2C)cc1 (stereo not drawn)	i	i	-10.3	i	i	0.81	i	i	i
SMILES	KCNQ1 inh	KCNK3 inh	hERG protect	KCNQ1 act	KCNK9 block	Kir21 inh	KCNK9 block conf	Kir21 sel	KCNK9 uninduced
O=C(c1cc(Cl)ccc1F)N1CCCC(Nc2ccc3c(c2)OCCO3)C1 (stereo not drawn)	i	i	-14.6	i	i	0	i	i	i
C=CCOc1ccc(/C=C2\SC(=S)N(C(C(=O)O)c3ccccc3)C2=O)cc1 (stereo not drawn)	i	i	-22.5	i	i	-0.02	i	i	i
Cc1ccc(OCC(=O)Nc2cc(NC(=O)COc3ccc(C)c(C)c3)cc(C(=O)O)c2)cc1C	i	i	-4.5	i	i	1.18	i	i	i
CCc1ccc(NC(=O)CN(c2ccc(OC)cc2)S(=O)(=O)c2c(C)nn(C)c2C)cc1	i	i	-9.0	i	i	0.02	·	·	·
CCOC(=O)C1CCN(c2nc(-c3ccc(Br)cc3)nc3ccccc23)CC1	i	i	-12.4	i	-8.81*	2.6	i	i	22.5%*
O=C(Nc1ccccn1)c1ccccc1	·	i	·	·	·	·	·	·	·
COc1ccc(CN2C(=O)C(Cc3ccccc3)Nc3ncnc(N4CCCCC4)c32)cc1 (stereo not drawn)	i	i	-8.7	i	-13*	0.04	54.5%*	i	27.0%*
NNc1nc2ccccc2c(=O)n1Cc1ccccc1	i	i	1.3	i	i	-1.18	·	·	·
CCOC(=O)C1CCN(S(=O)(=O)c2ccc(OCC(=O)OC)cc2)CC1	i	i	-1.2	i	i	1.68	·	·	·
Cc1ccccc1N1CCN(C2CCCN(C(=O)c3ccc(Cl)s3)C2)CC1 (stereo not drawn)	i	i	-10.7	i	i	0.01	i	i	i
Cn1nc(-c2ccc(N3CCCCC3)c(NC(=O)c3ccco3)c2)c2ccccc2c1=O	i	i	-13.0	i	-15*	-0.43	73.0%*	i	36.0%*
Oc1[nH]c2ccccc2c1N=NC(=S)N1CCOCC1	i	i	-20.7	i	-12.7*	1.46	54.5%*	i	45.0%*
CCOC(=O)C1(CCOc2ccccc2)CCN(Cc2ccc(F)c(OC)c2)CC1	i	i	-4.8	i	i	-1.79	i	i	i
